# According to ChEMBL document CHEMBL4732076, “Design, synthesis and bioevaluation of inhibitors targeting HSP90-CDC37 protein-protein interaction based on a hydrophobic core” (Eur J Med Chem, 2021):
# The source made the active and inactive calls. The calls are words filed in the database; no cut-off is given here.
# Experiments:
# HCT-116 [1] = experiment: Antiproliferative activity against human HCT-116 cells assessed as reduction in cell viability incubated for 72 hrs by MTT assay; assay type: functional, cell-based
# How it was run: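 HCT116 cells in RPMI 1640 with 10% FBS, 37 °C, 5% CO2. Seeded at 3000–5000 cells/well and left 24 h, then exposed to serial compound dilutions for 72 h. Proliferation read by MTT kit using the standard protocol.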
# Heat shock protein HSP90 [2] = target: T1, Heat shock protein HSP90 (Homo sapiens, UniProt P07900+P08238); experiment: Binding affinity to recombinant human N-terminal truncated HSP90 (9 to 236 residues) expressed in Escherichia coli BL21 (DE3) assessed as off rate constant by biolayer interferometry assay
# Heat shock protein HSP90 [3] = target: T1, Heat shock protein HSP90; experiment: Binding affinity to recombinant human N-terminal truncated HSP90 (9 to 236 residues) expressed in Escherichia coli BL21 (DE3) assessed as on rate constant by biolayer interferometry assay
# Mus musculus [4] = experiment: In vivo inhibition of HSP90/[…] interaction in BALB/c mouse xenografted with human HCT-116 cells assessed as reduction in CDK4 level at 20 mg/kg, po administered for 37 days and measured on day 37 by […] immunohistochemistry analysis; assay type: functional, organism-based; conditions: time 37.0 day
# HCT-116 [5] = experiment: Antitumor activity against human HCT-116 cells xenografted in BALB/c mouse assessed as reduction in tumor volume at 20 mg/kg, po administered for 37 days and measured on day 37; assay type: functional, organism-based; conditions: time 37.0 day
# How it was run: (§1)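 HCT116 cells (1×10^7) mixed 3:1 with Matrigel and injected into the flank of 6-week-old BALB/c nude mice, randomized into groups. Dosing started at mean tumor volume 125 mm³: daily oral doses of 10 or 20 mg/kg in 0.9% saline with 5% DMSO, for 37 days. Tumor volume measured daily by calipers as length×width²/2; body weight recorded every 1–4 days. n = 6, mean ± SD.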
# [6] = Toxicity in BALB/c mouse xenografted with human HCT-116 cells assessed as effect on body weight at 20 mg/kg, po administered and observed for 37 days; assay type: organism-based; conditions: in vivo, 888 h, time 37 day; how it was run: as §1
# Heat shock protein HSP90 [7] = target: T1, Heat shock protein HSP90; experiment: Binding affinity to recombinant human N-terminal truncated HSP90 (9 to 236 residues) expressed in Escherichia coli BL21 (DE3) assessed as dissociation rate constant by biolayer interferometry assay
# Heat shock protein HSP90 [8] = target: T1, Heat shock protein HSP90; experiment: Inhibition of HSP90 (unknown origin) at 100 uM measured after 1.5 hrs in presence of ATP by spectrophotometry relative to control; assay type: protein assay
# HCT-116 [9] = experiment: Antitumor activity against human HCT-116 cells xenografted in BALB/c mouse assessed as reduction in tumor at 10 to 20 mg/kg, po administered for 37 days and measured on day 37 by H and E staining based immunohistochemistry analysis; assay type: functional, organism-based; conditions: dose 10-20 mg/kg, time 37.0 day
# HCT-116 [10] = experiment: Inhibition of HSP90/CDC37 interaction in human HCT-116 cells assessed as downregulation of HSP70 at 1 to 10 uM incubated for 12 hrs by Western blot analysis; conditions: dose 1-10 µM
# HCT-116 [11] = experiment: Inhibition of HSP90/CDC37 interaction in human HCT-116 cells for 12 hrs by immunoprecipitation based Western blot analysis; assay type: cell-based; conditions: dose 1-10 µM
# How it was run: (§2)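 HCT116 cells at ~90% confluence given compound (0, 1, 5, 10 μM) or DMSO for 12 h. Lysed 1 h on ice in RIPA buffer (50 mM Tris, 150 mM NaCl, 1% NP-40, protease inhibitors, pH 7.4), then spun 15 min at 4 °C. HSP90 immunoprecipitated with protein A/G magnetic beads over 3 h. Beads washed five times; blots probed for HSP90, CDC37 and CDK4.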
# HCT-116 [12] = experiment: Inhibition of HSP90/CDC37 interaction in human HCT-116 cells assessed as reduction in CDK4 expression at 1 to 10 uM incubated for 12 hrs by immunoprecipitation based Western blot analysis; assay type: cell-based; conditions: dose 1-10 µM; how it was run: as §2
# Heat shock protein HSP90 [13] = target: T1, Heat shock protein HSP90; experiment: Binding affinity to HSP90 in human HCT-116 cells assessed as increase in thermal stability at 5 uM incubated for 12 hrs at 35 to 65 degC by […]; assay type: cell-based
# How it was run: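 HCT116 cells at ~90% confluence treated with 5 μM compound or DMSO for 12 h, then washed and resuspended in PBS. Aliquots heated 3 min across 35–65 °C, freeze-thawed three times in liquid nitrogen and centrifuged. Soluble HSP90 and CDC37 detected by Western blot. Three independent experiments.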
# [14] = Toxicity in BALB/c mouse xenografted with human HCT-116 cells assessed as effect on body weight at 10 to 20 mg/kg, po administered and observed for 37 days; assay type: organism-based; conditions: in vivo, 888 h, dose 10-20 mg/kg, time 37 day; how it was run: as §1
# HCT-116 [15] = experiment: Inhibition of HSP90/CDC37 interaction in human HCT-116 cells assessed as downregulation of CDK6 incubated for 12 hrs by Western blot analysis; assay type: cell-based; conditions: dose 1-10 µM
# How it was run: (§3)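 HCT116 cells treated with 0, 1, 5 and 10 μM compound for 12 h. Whole-cell levels of HSP90, HSP70, CDC37, CDK4, CDK6, cyclin D1, p21 and p27 measured by Western blot, with β-actin as loading control. Three independent experiments.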
# HCT-116 [16] = experiment: Induction of cell cycle arrest in human HCT-116 cells assessed as increase in accumulation at G0/G1 phase at 1 to 10 uM incubated for 24 hrs by propidium iodide staining based flow cytometric analysis; assay type: functional; conditions: dose 1-10 µM
# How it was run: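 HCT116 cells exposed to 0, 1, 5 and 10 μM compound for 24 h. Fixed in 75% ethanol overnight at 4 °C, treated with RNase I (50 μg/mL) in PBS for 30 min at 37 °C, then stained with propidium iodide (50 μg/mL) for 15 min. Cell-cycle phases measured by flow cytometry.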
# HCT-116 [17] = experiment: Inhibition of HSP90/CDC37 interaction in human HCT-116 cells assessed as downregulation of Cyclin D1 at 1 to 10 uM incubated for 12 hrs by Western blot analysis; conditions: dose 1-10 µM
# HCT-116 [18] = experiment: Inhibition of HSP90/CDC37 interaction in human HCT-116 cells assessed as upregulation of p21/p27 at 1 to 10 uM incubated for 12 hrs by Western blot analysis; conditions: dose 1-10 µM
# Mus musculus [19] = experiment: In vivo inhibition of HSP90/[…] interaction in BALB/c mouse xenografted with human HCT-116 cells assessed as reduction in CDK4 level administered orally for 37 days and measured on day 37 by […] immunohistochemistry analysis; assay type: functional, organism-based; conditions: dose 10-20 mg/kg, time 37.0 day
# HCT-116 [20] = experiment: Inhibition of HSP90/CDC37 interaction in human HCT-116 cells assessed as downregulation of CDK4 incubated for 12 hrs by Western blot analysis; assay type: cell-based; conditions: dose 1-10 µM; how it was run: as §3
# HCT-116 [21] = experiment: Antitumor activity against human HCT-116 cells xenografted in BALB/c mouse assessed as reduction in tumor volume administered orally for 37 days and measured on day 37; assay type: functional; conditions: dose 10-20 mg/kg, time 37.0 day; how it was run: as §1
# [22] = Homo sapiens, HCT-116, 72 h, read-out: IC50
IC50 (HCT-116 [1]; [22]) [µM],K (Heat shock protein HSP90 [2]),K (Heat shock protein HSP90 [3]),Kd (Heat shock protein HSP90 [7]),Structure (SMILES),further results
11.1,inactive,inactive,,O=S(=O)(Nc1ccc(Nc2ccnc(N3CCNCC3)n2)cc1)c1ccc(Cl)cc1,
,,,,Cc1cc(C)c(S(=O)(=O)N(CC(=O)O)c2ccc(Nc3ccnc(N4CCNCC4)n3)cc2)c(C)c1,inhibition (Mus musculus [4]): Active; Activity (HCT-116 [5]): Active; Activity [6]: Non-Toxic
19.3,0.0366 s⁻¹,3.17 10^3(1/Ms),11.5 µM,CCCc1ccc(S(=O)(=O)Nc2ccc(Nc3ccnc(N4CCNCC4)n3)cc2)cc1.Cl,
13.7,0.112 s⁻¹,6.1 10^3(1/Ms),18.4 µM,Cl.O=S(=O)(Nc1ccc(Nc2ccnc(N3CCNCC3)n2)cc1)c1ccc(-c2ccccc2)cc1,
> 20,inactive,inactive,,O=S(=O)(Nc1ccc(Nc2ccnc(N3CCNCC3)n2)cc1)c1ccc(F)cc1,
7.05,inactive,inactive,,O=S(=O)(Nc1ccc(Nc2ccnc(N3CCNCC3)n2)cc1)c1ccc(OCc2ccccc2)cc1,
7.5,0.121 s⁻¹,1.04 10^4/Ms,11.6 µM,CCCCc1ccc(S(=O)(=O)Nc2ccc(Nc3ccnc(N4CCNCC4)n3)cc2)cc1.Cl,
> 20,inactive,inactive,,CCc1ccc(S(=O)(=O)Nc2ccc(Nc3ccnc(N4CCNCC4)n3)cc2)cc1,
16.7,,,> 100 µM,CCCCCc1ccc(S(=O)(=O)Nc2ccc(Nc3ccnc(N4CCNCC4)n3)cc2)cc1.Cl,
13.4,0.337 s⁻¹,3.54 10^4/Ms,9.52 µM,Cl.O=S(=O)(Nc1ccc(Nc2ccnc(N3CCNCC3)n2)cc1)c1ccc2c(c1)CCC2,
> 20,inactive,inactive,,N#Cc1ccc(S(=O)(=O)Nc2ccc(Nc3ccnc(N4CCNCC4)n3)cc2)cc1,
> 20,,,> 100 µM,CC(C)c1ccc(S(=O)(=O)Nc2ccc(Nc3ccnc(N4CCNCC4)n3)cc2)cc1.Cl,
> 50,,,>= 20 uM,COc1cc(S(=O)(=O)Nc2ccc(Nc3ccnc(N4CCNCC4)n3)cc2)c(C)cc1C.Cl,inhibition (Heat shock protein HSP90 [8]): 56%
16.4,0.182 s⁻¹,3.55 10^4/Ms,5.13 µM,CCOC(=O)c1ccc(S(=O)(=O)Nc2ccc(Nc3ccnc(N4CCNCC4)n3)cc2)cc1.Cl,
> 20,inactive,inactive,,CC(C)c1cc(C(C)C)c(S(=O)(=O)Nc2ccc(Nc3ccnc(N4CCNCC4)n3)cc2)c(C(C)C)c1,
> 20,inactive,inactive,,O=S(=O)(Nc1ccc(Nc2ccnc(N3CCNCC3)n2)cc1)c1ccc(Oc2ccccc2)cc1,
5.82,0.0321 s⁻¹,3.02 10^3(1/Ms),10.6 µM,Cl.O=S(=O)(Nc1ccc(Nc2ccnc(N3CCNCC3)n2)cc1)c1ccc2c(c1)CCO2,
,inactive,inactive,,Cl.Cn1cnc(S(=O)(=O)Nc2ccc(Nc3ccnc(N4CCNCC4)n3)cc2)c1,IC50 (HCT-116 [1]; hct-116): Not Active
> 20,inactive,inactive,,O=S(=O)(Nc1ccc(Nc2ccnc(N3CCNCC3)n2)cc1)c1cccs1,
> 20,inactive,inactive,,O=S(=O)(Nc1ccc(Nc2ccnc(N3CCNCC3)n2)cc1)c1ccc(OC(F)(F)F)cc1,
> 20,inactive,inactive,,Cc1ccc(S(=O)(=O)Nc2ccc(Nc3ccnc(N4CCNCC4)n3)cc2)cc1,
6.34,0.112 s⁻¹,2.03 10^4/Ms,5.52 µM,Cc1c(C)c(S(=O)(=O)Nc2ccc(Nc3ccnc(N4CCNCC4)n3)cc2)c(C)c2c1OC(C)(C)C2.Cl,Activity (HCT-116 [9]): Active; inhibition (HCT-116 [10]): inactive; inhibition (HCT-116 [11]): Dose-dependent effect; inhibition (HCT-116 [12]): Active; Activity (Heat shock protein HSP90 [13]): Active; Activity [14]: Non-Toxic; inhibition (HCT-116 [15]): Dose-dependent effect; Activity (HCT-116 [16]): Active; inhibition (HCT-116 [17]): Active; inhibition (HCT-116 [18]): Active; inhibition (Mus musculus [19]): Dose-dependent effect; inhibition (HCT-116 [20]): Dose-dependent effect; Activity (HCT-116 [21]): Dose-dependent effect
1.35,inactive,inactive,,O=S(=O)(Nc1ccc(Nc2ccnc(N3CCNCC3)n2)cc1)c1ccc(Br)cc1,
